From ChEMBL document CHEMBL1135991 (J Med Chem, 2002)

What was measured:
Melanocortin receptor 4 [1] = molecular target: T1, Melanocortin receptor 4 (Homo sapiens, UniProt P32245); experiment: Stimulation of intracellular cAMP levels in CHO cells expressing human Melanocortin-4 receptor; format: functional, cell-based
Melanocortin receptor 3 [2] = molecular target: T2, Melanocortin receptor 3 (Homo sapiens, UniProt P41968); experiment: Stimulation of intracellular cAMP levels in HEK293 cells expressing human Melanocortin-3 receptor
Melanocortin receptor 5 [3] = molecular target: T3, Melanocortin receptor 5 (Homo sapiens, UniProt P33032); experiment: Stimulation of intracellular cAMP levels in HEK293 cells expressing human melanocortin 5 receptor
Melanocortin receptor 5 [4] = molecular target: T3, Melanocortin receptor 5; experiment: Binding affinity for human melanocortin 5 receptor (hMC5R) expressed in HEK293 cells; format: cell-based
Melanocortin receptor 4 [5] = molecular target: T1, Melanocortin receptor 4; experiment: Inhibition of binding to human Melanocortin-4 receptor (hMC4R)
Melanocortin receptor 5 [6] = molecular target: T3, Melanocortin receptor 5; experiment: Effective concentration against human melanocortin 5 receptor (hMC5R) in HEK293 cells; format: cell-based
Summary of the method: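 Transfected HEK293 cells were seeded 50 000/well 48 h ahead. They were preincubated 1 min at 37 °C in EBSS with IBMX, then given varying melanotropin concentrations for 3 min at 37 °C. The reaction was stopped with ice-cold Tris/EDTA and lysates boiled 15 min. Supernatant cAMP was measured by competitive binding kit. EC50 came from a nonlinear least-squares fit; duplicate experiments, each in triplicate.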

Melanocortin receptor 3 [7] = molecular target: T2, Melanocortin receptor 3; experiment: Binding affinity for human Melanocortin-3 receptor (hMC3R) expressed in HEK293 cells; format: cell-based
Melanocortin receptor 4 [8] = molecular target: T1, Melanocortin receptor 4; experiment: Binding affinity for human Melanocortin-4 receptor (hMC4R)
Melanocortin receptor 3 [9] = molecular target: T2, Melanocortin receptor 3; experiment: Inhibition of human Melanocortin-3 receptor (hMC3R) expressed in HEK293 cells; format: cell-based
[10] = molecular target: Melanocortin receptor (M1 and M4) (Homo sapiens) (UniProt P32245+Q01726); experiment: Selectivity as ratio of binding affinity for human melanocortin 1 and melanocortin 4 receptors; format: protein assay
Homo sapiens = species on record: Homo sapiens; experiment: Selectivity as ratio of binding affinity for human melanocortin 1 and melanocortin 3 receptors

T3 sequence (P33032 whole entry): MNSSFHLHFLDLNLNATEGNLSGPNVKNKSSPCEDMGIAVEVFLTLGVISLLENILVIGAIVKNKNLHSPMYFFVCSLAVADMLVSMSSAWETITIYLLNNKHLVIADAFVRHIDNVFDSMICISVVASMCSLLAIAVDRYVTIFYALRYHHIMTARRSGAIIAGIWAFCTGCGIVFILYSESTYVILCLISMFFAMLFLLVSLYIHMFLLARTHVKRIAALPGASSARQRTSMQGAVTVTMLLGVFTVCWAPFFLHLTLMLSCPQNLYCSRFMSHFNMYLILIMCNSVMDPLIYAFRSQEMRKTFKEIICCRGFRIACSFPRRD
T2 sequence (P41968 whole entry): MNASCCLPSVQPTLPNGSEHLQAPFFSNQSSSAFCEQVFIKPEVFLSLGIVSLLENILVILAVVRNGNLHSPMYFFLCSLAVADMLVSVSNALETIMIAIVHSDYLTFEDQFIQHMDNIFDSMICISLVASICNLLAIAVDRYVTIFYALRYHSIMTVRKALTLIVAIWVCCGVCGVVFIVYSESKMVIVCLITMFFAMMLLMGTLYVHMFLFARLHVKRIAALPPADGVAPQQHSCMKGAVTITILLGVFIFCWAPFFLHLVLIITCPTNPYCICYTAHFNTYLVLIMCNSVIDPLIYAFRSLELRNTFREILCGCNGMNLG
T1 sequence (P32245 whole entry): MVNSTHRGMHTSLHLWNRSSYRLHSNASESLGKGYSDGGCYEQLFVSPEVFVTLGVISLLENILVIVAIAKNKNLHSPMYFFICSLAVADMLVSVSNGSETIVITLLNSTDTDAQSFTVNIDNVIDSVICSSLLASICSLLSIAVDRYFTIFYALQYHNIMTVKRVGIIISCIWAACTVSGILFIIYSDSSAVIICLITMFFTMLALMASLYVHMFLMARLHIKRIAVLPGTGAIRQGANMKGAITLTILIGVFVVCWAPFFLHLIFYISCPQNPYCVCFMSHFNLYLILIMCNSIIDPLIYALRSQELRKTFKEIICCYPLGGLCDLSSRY

Compound | ACT (Melanocortin receptor 4 [1]) | ACT (Melanocortin receptor 3 [2]) | ACT (Melanocortin receptor 5 [3]) | EC50 (Melanocortin receptor 4 [5]) | EC50 (Melanocortin receptor 5 [6]) | Ki (Melanocortin receptor 3 [7]) | Ki (Melanocortin receptor 4 [8]) | EC50 (Melanocortin receptor 3 [9]) | further results
N=C(N)NCCC[C@@H]1NC(=O)[C@@H](Cc2ccc3ccccc3c2)NC(=O)[C@H](Cc2c[nH]cn2)NC(=O)CCC(=O)NCCCC[C@H](C(N)=O)NC(=O)[C@@H](Cc2c[nH]c3ccccc23)NC1=O | 35% | 88% | 100% | – | – | – | – | – | –
N=C(N)NCCC[C@H](NC(=O)[C@@H](Cc1ccccc1)NC(=O)[C@H](Cc1cnc[nH]1)NC(=O)CCC(=O)O)C(=O)N[C@@H](Cc1c[nH]c2ccccc12)C(=O)N[C@@H](CCCCN)C(N)=O | – | – | – | 3000 nM | 1100 nM | 140 nM | 630 nM | 68 nM | Ki (Melanocortin receptor 5 [4]): 880 nM
C[C@H]1NC(=O)[C@H](Cc2c[nH]cn2)NC(=O)CCC(=O)NCCCC[C@@H](C(N)=O)NC(=O)[C@H](Cc2c[nH]c3ccccc23)NC(=O)[C@H](CCCN=C(N)N)NC1=O | – | – | – | > 10000 nM | – | – | – | – | EC50 (Melanocortin receptor 5 [6]; hek293): > 10000 nM; EC50 (Melanocortin receptor 3 [9]; hek293): > 10000 nM
C[C@@H]1NC(=O)CCC(=O)NCCCC[C@H](C(N)=O)NC(=O)[C@@H](Cc2c[nH]c3ccccc23)NC(=O)[C@H](CCCN=C(N)N)NC(=O)[C@@H](Cc2ccccc2)NC1=O | 35% | 19% | 0% | – | – | – | – | – | –
N=C(N)NCCC[C@@H]1NC(=O)[C@@H](Cc2ccccc2)NC(=O)[C@H](Cc2c[nH]cn2)NC(=O)CCCC(=O)NCCCC[C@H](C(N)=O)NC(=O)[C@@H](Cc2c[nH]c3ccccc23)NC1=O | 100% | 100% | 0% | – | – | – | – | – | –
N=C(N)NCCC[C@@H]1NC(=O)[C@@H](Cc2ccccc2)NC(=O)[C@H](Cc2c[nH]cn2)NC(=O)CCC(=O)NCCCC[C@@H](C(N)=O)NC(=O)[C@H](Cc2c[nH]c3ccccc23)NC1=O | – | – | – | 1.6 nM | 560 nM | 77 nM | 5.7 nM | 70 nM | Ki (Melanocortin receptor 5 [4]): 660 nM
NCCCC[C@H](NC(=O)[C@H](Cc1c[nH]c2ccccc12)NC(=O)[C@H](CCCN=C(N)N)NC(=O)[C@@H](Cc1ccccc1)NC(=O)[C@H](Cc1c[nH]cn1)NC(=O)CCC(=O)O)C(N)=O | 26.5% | 100% | 100% | – | – | – | – | – | –
N=C(N)NCCC[C@@H]1NC(=O)[C@@H](Cc2ccccc2)NC(=O)[C@H](Cc2c[nH]cn2)NC(=O)c2ccccc2C(=O)NCCCC[C@H](C(N)=O)NC(=O)[C@@H](Cc2c[nH]c3ccccc23)NC1=O | 98% | 76% | 0% | – | – | – | – | – | –
N=C(N)NCCC[C@@H]1NC(=O)[C@@H](Cc2ccc3ccccc3c2)NC(=O)[C@H](Cc2cnc[nH]2)NC(=O)c2ccccc2C(=O)NCCCC[C@@H](C(N)=O)NC(=O)[C@H](Cc2c[nH]c3ccccc23)NC1=O | – | – | – | > 10000 nM | 640 nM | 7.8 nM | 57 nM | 18 nM | Ki (Melanocortin receptor 5 [4]): 5700 nM
N=C(N)NCCC[C@@H]1NC(=O)[C@@H](Cc2ccc3ccccc3c2)NC(=O)[C@H](Cc2cnc[nH]2)NC(=O)CCCC(=O)NCCCC[C@@H](C(N)=O)NC(=O)[C@H](Cc2c[nH]c3ccccc23)NC1=O | – | – | – | 1200 nM | 1.01 nM | 5.9 nM | 220 nM | > 10000 nM | Ki (Melanocortin receptor 5 [4]): 26 nM
N=C(N)NCCC[C@@H]1NC(=O)[C@@H](Cc2ccccc2)NC(=O)[C@@H]2CCCN2C(=O)CCC(=O)NCCCC[C@@H](C(N)=O)NC(=O)[C@H](Cc2c[nH]c3ccccc23)NC1=O | – | – | – | 2300 nM | – | – | 190 nM | – | Ki (Melanocortin receptor 5 [4]; hek293): 990 nM; EC50 (Melanocortin receptor 5 [6]; hek293): 1300 nM; Ki (Melanocortin receptor 3 [7]; hek293): 390 nM; EC50 (Melanocortin receptor 3 [9]; hek293): 790 nM
C[C@@H]1NC(=O)[C@@H](Cc2ccccc2)NC(=O)[C@H](Cc2cnc[nH]2)NC(=O)CCC(=O)NCCCC[C@@H](C(N)=O)NC(=O)[C@H](Cc2c[nH]c3ccccc23)NC1=O | – | – | – | > 1000 nM | > 10000 nM | 370 nM | – | 1000 nM | –
N=C(N)NCCC[C@@H]1NC(=O)[C@@H](Cc2ccccc2)NC(=O)[C@H](Cc2cnc[nH]2)NC(=O)c2ccccc2C(=O)NCCCC[C@@H](C(N)=O)NC(=O)[C@H](Cc2c[nH]c3ccccc23)NC1=O | – | – | – | 70 nM | > 5000 nM | 280 nM | 58 nM | 13 nM | –
N=C(N)NCCC[C@@H]1NC(=O)[C@@H](Cc2ccc3ccccc3c2)NC(=O)[C@H](Cc2c[nH]cn2)NC(=O)CCCC(=O)NCCCC[C@H](C(N)=O)NC(=O)[C@@H](Cc2c[nH]c3ccccc23)NC1=O | 22.8% | 0% | 81% | – | – | – | – | – | –
C[C@H]1NC(=O)[C@H](Cc2c[nH]cn2)NC(=O)CCC(=O)NCCCC[C@H](C(N)=O)NC(=O)[C@@H](Cc2c[nH]c3ccccc23)NC(=O)[C@H](CCCN=C(N)N)NC1=O | 0% | 0% | 0% | – | – | – | – | – | –
C[C@@H]1NC(=O)[C@@H](Cc2ccccc2)NC(=O)[C@H](Cc2c[nH]cn2)NC(=O)CCC(=O)NCCCC[C@H](C(N)=O)NC(=O)[C@@H](Cc2c[nH]c3ccccc23)NC1=O | 0% | 53% | 0% | – | – | – | – | – | –
N=C(N)NCCC[C@@H]1NC(=O)[C@@H](Cc2ccccc2)NC(=O)[C@H](Cc2c[nH]cn2)NC(=O)CCC(=O)NCCCC[C@H](C(N)=O)NC(=O)[C@@H](Cc2c[nH]c3ccccc23)NC1=O | 100% | 95% | 67% | – | – | – | – | – | Selectivity ratio [10]: 700; Selectivity ratio (Homo sapiens): 52.5
C[C@@H]1NC(=O)CCC(=O)NCCCC[C@@H](C(N)=O)NC(=O)[C@H](Cc2c[nH]c3ccccc23)NC(=O)[C@H](CCCN=C(N)N)NC(=O)[C@@H](Cc2ccccc2)NC1=O | – | – | – | 22 nM | > 10000 nM | 1400 nM | 1700 nM | 42 nM | –
N=C(N)NCCC[C@@H]1NC(=O)[C@@H](Cc2ccc3ccccc3c2)NC(=O)[C@H](Cc2c[nH]cn2)NC(=O)c2ccccc2C(=O)NCCCC[C@H](C(N)=O)NC(=O)[C@@H](Cc2c[nH]c3ccccc23)NC1=O | 0% | 36% | 56% | – | – | – | – | – | –
N=C(N)NCCC[C@@H]1NC(=O)[C@@H](Cc2ccccc2)NC(=O)[C@H](Cc2c[nH]cn2)NC(=O)CCCC(=O)NCCCC[C@@H](C(N)=O)NC(=O)[C@H](Cc2c[nH]c3ccccc23)NC1=O | – | – | – | 50 nM | > 10000 nM | 110 nM | 670 nM | 75 nM | Ki (Melanocortin receptor 5 [4]): 3100 nM
N=C(N)NCCC[C@@H]1NC(=O)[C@@H](Cc2ccc3ccccc3c2)NC(=O)[C@H](Cc2c[nH]cn2)NC(=O)CCC(=O)NCCCC[C@@H](C(N)=O)NC(=O)[C@H](Cc2c[nH]c3ccccc23)NC1=O | – | – | – | 260 nM | 150 nM | 12.1 nM | 87 nM | 70 nM | Ki (Melanocortin receptor 5 [4]): 140 nM
N=C(N)NCCC[C@H]1NC(=O)[C@H](Cc2ccccc2)NC(=O)[C@H]2CCCN2C(=O)CCC(=O)NCCCC[C@@H](C(N)=O)NC(=O)[C@H](Cc2c[nH]c3ccccc23)NC1=O | 60.5% | 21% | 100% | – | – | – | – | – | –
